Legend:
[1] = melting temperature; fluorescence melt of hairpins on a sequencing array, two-state fit, raised by 9.35 °C to match UV melts; conditions: sodium 0.088 M
Summary of the method: (§1)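 Cy3 signals were normalised both to pre-quench Cy3 and to control constructs. They came from library hairpins carrying annealed Cy3 and quencher oligos on a sequenced MiSeq flow cell, imaged in 50 mM Na-HEPES pH 8.0, 25 mM NaCl, in 2.5 °C steps up to 60 °C. Bootstrapped two-state fits gave melting temperature and folding enthalpy, and four replicates were combined by inverse variance. Fitted temperatures were then raised by 9.35 °C to match UV melts.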

[2] = folding enthalpy; higher = less favourable; fluorescence melt of hairpins on a sequencing array, two-state fit; conditions: sodium 0.088 M
Summary of the method: as §1

Row | Sequence | Tm [1] [°C] | folding enthalpy [2] [kcal/mol]
1 | GGACACGAAAGTGATTCC ((((((....)))..))) | 31.7 | -14.7
2 | GGACACGAAAGTGCGTCC ((((((....)))..))) | 40.5 | -18.2
3 | GGACACGAAAGTGGCTCC ((((((....)))..))) | 49 | -11.8
4 | GGACACGAAAGTGTGTCC ((((((....)))..))) | 55.5 | -30.6
5 | GGACAGACGAAAGTCTCC (((..(((....)))))) | 30.4 | -10.2
6 | GGACATGGAAACATGTTC (.(((((....))))).) | 47.4 | -27.6
7 | GGACCAGGAAACTGGTTC (.(((((....))))).) | 51.8 | -24.6
8 | GGACCCCCGAAAGGGTCC (((..(((....)))))) | 62.1 | -34.8
9 | GGACCCCGAAAGGGTTCC (((.(((....))).))) | 52.5 | -23.2
10 | GGACCCGAAAGGGAATCC ((((((....)))..))) | 34.6 | -16.7
11 | GGACCCGAAAGGGACTCC ((((((....)))..))) | 54 | -13
12 | GGACCCGAAAGGGCATCC ((((((....)))..))) | 34.2 | -11.7
13 | GGACCCGAAAGGGGCTCC ((((((....)))..))) | 56.5 | -9.41
14 | GGACCCGGAAACGGACCC ((..(((....)))..)) | 32.7 | -13.8
15 | GGACCGCCGAAAGGCTCC (((..(((....)))))) | 32.2 | -10
16 | GGACCTGAAAAGGTCC ((((((....)))))) | 68.2 | -34.4
17 | GGACGACGAAAGTCCTCC (((.(((....))).))) | 45.4 | -19.4
18 | GGACGAGGAAACTCATCC (((.(((....))).))) | 36.7 | -27.4
19 | GGACGAGGAAACTCGCCC ((.((((....)))).)) | 51.7 | -23.3
20 | GGACGCACGAAAGTGTCC (((..(((....)))))) | 47 | -21.4
21 | GGACGCCGAAAGGCTCC (((.(((....)))))) | 54.3 | -19.7
22 | GGACGCCGAAAGGCTTCC (((.(((....))).))) | 53.8 | -23.4
23 | GGACGCGAAAGCGGATCC ((((((....)))..))) | 47.5 | -12.3

Row | Sequence | Tm [1] [°C] | folding enthalpy [2] [kcal/mol]
24 | GGACGCGAAAGCGGCTCC ((((((....)))..))) | 58 | -8.87
25 | GGACGGAAACGTCC (((((....))))) | 66.4 | -31.9
26 | GGACGGACGAAAGTCTCC (((..(((....)))))) | 30.5 | -13.2
27 | GGACGGGGAAACCCATCC (((.(((....))).))) | 41.7 | -27.6
28 | GGACGGGGAAACCCGTTC (.(((((....))))).) | 56.1 | -21.4
29 | GGACGTCGAAAGACTCC (((.(((....)))))) | 51.2 | -23.8
30 | GGACGTGGAAACGCGTCC (((((.(....).))))) | 61.9 | -45.2
31 | GGACGTGGAAACGTGTCC ((((..(....)..)))) | 44.3 | -19.9
32 | GGACTAGGAAACTGGTCC ((((.((....)).)))) | 50.9 | -41.6
33 | GGACTCCCGAAAGGGTCC (((..(((....)))))) | 45.3 | -16.8
34 | GGACTCCGAAAGGATTCC (((.(((....))).))) | 47 | -30.2
35 | GGACTCGAAAGAGAATCC ((((((....)))..))) | 28.8 | -12.6
36 | GGACTCGAAAGAGCTCC ((((((....))).))) | 45 | -26
37 | GGACTCGAAAGAGGGTCC ((((((....)))..))) | 43.9 | -21
38 | GGACTCGAAAGAGTGTCC ((((((....)))..))) | 40.7 | -16.9
39 | GGACTCGGAAACGAGCCC ((.((((....)))).)) | 53.5 | -34.7
40 | GGACTCTCGAAAGAGTCC (((..(((....)))))) | 60.9 | -42.7
41 | GGACTGCGAAAGCACTCC (((.(((....))).))) | 38.9 | -8.91
42 | GGACTTCCGAAAGGATCC (((..(((....)))))) | 29.1 | -12.7
43 | GGACTTGGAAACAGGTCC ((((.((....)).)))) | 49.4 | -46.5
44 | GGAGAACGAAAGTTATCC (((.(((....))).))) | 51.6 | -37.2
45 | GGAGAACGAAAGTTTTCC (((.(((....))).))) | 47.4 | -29.2
46 | GGAGAAGCGAAAGCTTCC (((..(((....)))))) | 42.7 | -9.26

Row | Sequence | Tm [1] [°C] | folding enthalpy [2] [kcal/mol]
47 | GGAGAAGGAAACTTCTCC (((((((....))))))) | 57.7 | -43.1
48 | GGAGAAGGAAACTTCTTC (.(((((....))))).) | 36.7 | -23.1
49 | GGAGACACGAAAGTGTCC (((..(((....)))))) | 44.1 | -8.97
50 | GGAGACCCGAAAGGGTCC (((..(((....)))))) | 47.6 | -7.91
51 | GGAGACCGAAAGGTATCC (((.(((....))).))) | 61.4 | -41.4
52 | GGAGACGAAAGTCAATCC ((((((....)))..))) | 31 | -15.1
53 | GGAGACGAAAGTCACTCC ((((((....)))..))) | 37.6 | -13.3
54 | GGAGACGAAAGTCATTCC ((((((....)))..))) | 29.6 | -12
55 | GGAGACGAAAGTCGATCC ((((((....)))..))) | 44 | -13
56 | GGAGACGCGAAAGCGTCC (((..(((....)))))) | 45.3 | -7.09
57 | GGAGACGGAAACGCCTCC ((((.((....)).)))) | 51.4 | -48.4
58 | GGAGACGGAAACGTCTTC (.(((((....))))).) | 50.7 | -17.4
59 | GGAGATACGAAAGTATCC (((..(((....)))))) | 40.9 | -12.7
60 | GGAGATCCGAAAGGATCC (((..(((....)))))) | 42 | -9.31
61 | GGAGATCGAAAGATGTCC (((.(((....))).))) | 50.4 | -29.5
62 | GGAGCACGAAAGTGATCC (((.(((....))).))) | 66.2 | -38.3
63 | GGAGCACGAAAGTGTCC (((.(((....)))))) | 48.5 | -16.4
64 | GGAGCAGGAAACTGCTTC (.(((((....))))).) | 51.7 | -26.4
65 | GGAGCAGGAAACTGTTCC (((.(((....))).))) | 48 | -29.5
66 | GGAGCCGAAAGGCAATCC ((((((....)))..))) | 38 | -11.2
67 | GGAGCCGAAAGGCACTCC ((((((....)))..))) | 39.9 | -11.1
68 | GGAGCCGAAAGGCAGTCC ((((((....)))..))) | 36.1 | -13.2
69 | GGAGCCGAAAGGCGATCC ((((((....)))..))) | 51.6 | -9.49

Row | Sequence | Tm [1] [°C] | folding enthalpy [2] [kcal/mol]
70 | GGAGCCGAAAGGCGTTCC ((((((....)))..))) | 40 | -10.1
71 | GGAGCGGGAAACCGCTTC (.(((((....))))).) | 58.2 | -16.6
72 | GGAGCTCGAAAGAGTTCC (((.(((....))).))) | 57.4 | -42.9
73 | GGAGCTGGAAACGGCTCC (((((.(....).))))) | 59.9 | -48.2
74 | GGAGGACGAAAGTCTCC (((.(((....)))))) | 50.5 | -22.6
75 | GGAGGAGAAATCCTCC ((((((....)))))) | 54.4 | -40.8
76 | GGAGGCGAAAGCCATCC ((((((....))).))) | 49.4 | -14.7
77 | GGAGGCGAAAGCCCTCC ((((((....))).))) | 61.1 | -18.1
78 | GGAGGCGAAAGCCGATCC ((((((....)))..))) | 51.8 | -9.71
79 | GGAGGCGAAAGCCGTCC ((((((....))).))) | 52.9 | -9.55
80 | GGAGGCGAAAGCCTGTCC ((((((....)))..))) | 38 | -8.31
81 | GGAGGCGAAAGCCTTCC ((((((....))).))) | 57.9 | -13.5
82 | GGAGGCGGAAACACCTCC (((((.(....).))))) | 50.1 | -39.4
83 | GGAGGCGGAAACGCCCCC ((.((((....)))).)) | 56.4 | -14.8
84 | GGAGGGACGAAAGTCTCC (((..(((....)))))) | 39.2 | -13.4
85 | GGAGGGCGAAAGCCGTCC (((.(((....))).))) | 67 | -21
86 | GGAGGGGCGAAAGCCTCC (((..(((....)))))) | 44.8 | -13.4
87 | GGAGGGGGAAACCCTTCC (((.(((....))).))) | 49.2 | -25.7
88 | GGAGGGGGAAACTCCTCC (((((.(....).))))) | 53.8 | -32.6
89 | GGAGGTCGAAAGACTCC (((.(((....)))))) | 51.1 | -21.3
90 | GGAGGTGAAAACCTCC ((((((....)))))) | 66.2 | -33.8
91 | GGAGGTGGAAACGTCTCC ((((..(....)..)))) | 35.9 | -18.4

— the array DNA melting data of Ke et al. (doi:10.1101/2024.01.08.574731)
